The test system of the experiment is Puccinia recondita. Briefly: Antifungal activity against Puccinia recondita wheat leaves treated as foliar spray after 10 days relative to triadimefon. It is filed as functional. In a few lines:
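Susceptible wheat cv. Ming-Xian 169 (10 germinating seeds per pot) was grown in a greenhouse at 15-20 °C and inoculated with P. recondita, then held 24 h in a moist chamber. Once the leaves were dry, each pot got a 10 mL spray of compound solution. Percent disease control versus untreated pots was scored 10 days later, in triplicate. Triadimefon (100 ppm) was run alongside. D = lg[a/(100−a)] − lg Mw.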
Regarding `Cc1cc(=O)c(-c2nnc(Nc3cccc(C(F)(F)F)c3)s2)nn1-c1ccccc1Cl`, the “inhibition (INH)” value is 70%.
Consider `Cc1cc(=O)c(-c2nnc(Nc3ccccc3F)s2)nn1-c1ccccc1Cl`, for which the “inhibition (INH)” value turned out to be 10%.
For `Cc1cc(=O)c(-c2nnc(Nc3ccccc3)s2)nn1-c1ccccc1Cl`, the “inhibition (INH)” value is on record as 10%.
With `Cc1cc(=O)c(-c2nnc(Nc3ccccc3F)s2)nn1-c1ccccc1` the figure was 50%; with `Cc1cc(=O)c(-c2nnc(Nc3cccc(C(F)(F)F)c3)s2)nn1-c1ccccc1`, 60%.
The result for `Cc1cc(=O)c(-c2nnc(Nc3cccc(C(F)(F)F)c3)s2)nn1-c1c(Cl)cccc1Cl` reads 50%; that for `Cc1cc(=O)c(-c2nnc(Nc3ccccc3F)s2)nn1-c1c(Cl)cccc1Cl`, 30%; that for `Cc1cc(=O)c(-c2nnc(Nc3cccc(C(F)(F)F)c3)s2)nn1-c1ccc(Cl)cc1`, 60%.
The result for `Cc1cc(=O)c(-c2nnc(Nc3ccccc3F)s2)nn1-c1ccc(Cl)cc1` reads 50%.
Turning to `Cc1cc(=O)c(-c2nnc(Nc3ccccc3F)s2)nn1-c1cc(Cl)c(Cl)cc1Cl`, the “inhibition (INH)” value came out at 60%.
Consider `Cc1cc(=O)c(-c2nnc(Nc3cccc(C(F)(F)F)c3)s2)nn1-c1cc(Cl)c(Cl)cc1Cl`, for which the “inhibition (INH)” value was 70%.
For the compound `Cc1ccc(-n2nc(-c3nnc(Nc4cccc(C(F)(F)F)c4)s3)c(=O)cc2C)c(C)c1`, the “inhibition (INH)” value worked out at 90%.
The result for `Cc1ccc(-n2nc(-c3nnc(Nc4ccccc4F)s3)c(=O)cc2C)c(C)c1` reads 90%; that for `Cc1cc(=O)c(-c2nnc(Nc3ccccc3F)s2)nn1-c1ccc(Cl)cc1Cl`, 80%.
As for `Cc1cc(=O)c(-c2nnc(Nc3cccc(C(F)(F)F)c3)s2)nn1-c1ccc(Cl)cc1Cl`, the “inhibition (INH)” value is reported as 90%.
In the case of `Cc1cc(=O)c(-c2nnc(Nc3ccccc3)s2)nn1-c1ccc(Cl)cc1Cl`, the “inhibition (INH)” value came to 20%.
